Laboratory results: ChEMBL document CHEMBL3860041, “Synthesis, biological evaluation and molecular modeling study of some new methoxylated 2-benzylthio-quinazoline-4(3H)-ones as nonclassical antifolates” (Bioorg Med Chem Lett, 2016)

Assays:
[1] = Growth inhibition of human LOXIMVI cells at 10 uM after 48 hrs by SRB assay relative to control; type: functional; conditions: LOX IMVI, read-out: GI
In short: (§1)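 NCI 60-cell-line panel, nine tumor subpanels; compounds tested at a single dose of 10 μM in the primary screen.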

[2] = Growth inhibition of human NCI/ADR-RES cells at 10 uM after 48 hrs by SRB assay relative to control; type: functional; conditions: read-out: GI; in short: as §1
[3] = Growth inhibition of human RXF393 cells at 10 uM after 48 hrs by SRB assay relative to control; type: functional; conditions: RXF 393, 48 h, read-out: GI; in short: as §1
[4] = Growth inhibition of human MOLT4 cells at 10 uM after 48 hrs by SRB assay relative to control; type: functional; conditions: MOLT-4, 48 h, read-out: GI; in short: as §1
[5] = Growth inhibition of human OVCAR8 cells at 10 uM after 48 hrs by SRB assay relative to control; type: functional; conditions: OVCAR-8, 48 h, read-out: GI; in short: as §1
[6] = Growth inhibition of human OVCAR3 cells at 10 uM after 48 hrs by SRB assay relative to control; type: functional; conditions: OVCAR-3, 48 h, read-out: GI; in short: as §1
[7] = Growth inhibition of human UACC62 cells at 10 uM after 48 hrs by SRB assay relative to control; type: functional; conditions: UACC-62, 48 h, read-out: GI
In short: (§2)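 Primary screen across the full NCI 60 human tumour cell line panel, which covers nine tumour subpanels. A single dose of 10 μM was applied to each line, and growth was recorded for each cell line.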

[8] = Growth inhibition of human COLO205 cells at 10 uM after 48 hrs by SRB assay relative to control; type: functional; conditions: COLO 205, 48 h, read-out: GI; in short: as §1
[9] = Growth inhibition of human MCF7 cells at 10 uM after 48 hrs by SRB assay relative to control; type: functional; conditions: MCF7, 48 h, read-out: GI; in short: as §1
[10] = Growth inhibition of human U251 cells at 10 uM after 48 hrs by SRB assay relative to control; type: functional; conditions: U-251, 48 h, read-out: GI; in short: as §2
[11] = Growth inhibition of human MDA-MB-231 cells at 10 uM after 48 hrs by SRB assay relative to control; type: functional; conditions: MDA-MB-231, 48 h, read-out: GI; in short: as §1
[12] = Growth inhibition of human Hs 578T cells at 10 uM after 48 hrs by SRB assay relative to control; type: functional; conditions: read-out: GI; in short: as §1
[13] = Growth inhibition of human SKOV3 cells at 10 uM after 48 hrs by SRB assay relative to control; type: functional; conditions: SK-OV-3, 48 h, read-out: GI; in short: as §2
[14] = Growth inhibition of human NCI-H522 cells at 10 uM after 48 hrs by SRB assay relative to control; type: functional; conditions: NCI-H522, 48 h, read-out: GI; in short: as §1
[15] = Growth inhibition of human K562 cells at 10 uM after 48 hrs by SRB assay relative to control; type: functional; conditions: K562, 48 h, read-out: GI; in short: as §1
[16] = Growth inhibition of human OVCAR4 cells at 10 uM after 48 hrs by SRB assay relative to control; type: functional; conditions: OVCAR-4, 48 h, read-out: GI; in short: as §1
[17] = Growth inhibition of human SF268 cells at 10 uM after 48 hrs by SRB assay relative to control; type: functional; conditions: SF-268, 48 h, read-out: GI; in short: as §1
[18] = Growth inhibition of human NCI-322M cells at 10 uM after 48 hrs by SRB assay relative to control; type: functional; conditions: read-out: GI; in short: as §1
[19] = Growth inhibition of human SF539 cells at 10 uM after 48 hrs by SRB assay relative to control; type: functional; conditions: SF-539, 48 h, read-out: GI; in short: as §1
[20] = Growth inhibition of human T47D cells at 10 uM after 48 hrs by SRB assay relative to control; type: functional; conditions: read-out: GI; in short: as §2
[21] = Growth inhibition of human SK-MEL-5 cells at 10 uM after 48 hrs by SRB assay relative to control; type: functional; conditions: SK-MEL-5, 48 h, read-out: GI; in short: as §2
[22] = Growth inhibition of human NCI-H23 cells at 10 uM after 48 hrs by SRB assay relative to control; type: functional; conditions: NCI-H23, 48 h, read-out: GI; in short: as §1
Dihydrofolate reductase = target: T1, Dihydrofolate reductase (Bos taurus, UniProt P00376); experiment: Inhibition of bovine liver DHFR preincubated for 2 mins followed by addition of FH2 as substrate and NADPH
T1 sequence (P00376 whole entry): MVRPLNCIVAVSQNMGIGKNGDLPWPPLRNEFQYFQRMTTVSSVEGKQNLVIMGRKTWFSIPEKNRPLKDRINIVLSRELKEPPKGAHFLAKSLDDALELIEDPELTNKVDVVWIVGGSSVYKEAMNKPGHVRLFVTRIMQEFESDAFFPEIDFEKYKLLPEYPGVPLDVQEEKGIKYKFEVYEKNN

[23] = Growth inhibition of human SF295 cells at 10 uM after 48 hrs by SRB assay relative to control; type: functional; conditions: SF-295, 48 h, read-out: GI; in short: as §1
Cancer cell lines [24] = experiment: Potency index, ratio of 5-fluorouracil GI50 to compound GI50 for human ovarian cancer cells; type: functional
In short: (§3)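 GI50 for each cell line came from NCI panel testing over a 5-log dose range, with 5-fluorouracil tested alongside as the reference drug. The index relates the 5-fluorouracil GI50 to the compound GI50 within each tumour subpanel.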

[25] = Growth inhibition of human renal cancer cells after 48 hrs by SRB assay; type: functional; conditions: Cancer cell lines
In short: (§4)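 Follow-up NCI panel testing over a 5-log dose range for each cell line. GI50, TGI and LC50 were monitored, with 5-fluorouracil run as the positive control. Values are grouped by tumour subpanel.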

Cancer cell lines [26] = experiment: Potency index, ratio of 5-fluorouracil GI50 to compound GI50 for human prostate cancer cells; type: functional; in short: as §3
[27] = Growth inhibition of human breast cancer cells after 48 hrs by SRB assay; type: functional; conditions: Cancer cell lines; in short: as §4
Cancer cell lines [28] = experiment: Potency index, ratio of 5-fluorouracil GI50 to compound GI50 for human breast cancer cells; type: functional; in short: as §3
[29] = Growth inhibition of human non-small cell lung cancer cells after 48 hrs by SRB assay; type: functional; conditions: Cancer cell lines; in short: as §4
[30] = Growth inhibition of human leukemia cells after 48 hrs by SRB assay; type: functional; conditions: Leukemia cell; for CC50: read-out: LC50 (the source's name); in short: as §4
Leukemia cell = experiment: Potency index, ratio of 5-fluorouracil GI50 to compound GI50 for human leukemia cells; type: functional; in short: as §3
Cancer cell lines [31] = experiment: Potency index, ratio of 5-fluorouracil GI50 to compound GI50 for human colon cancer cells; type: functional; in short: as §3
[32] = Growth inhibition of human prostate cancer cells after 48 hrs by SRB assay; type: functional; conditions: Cancer cell lines; in short: as §4
[33] = Growth inhibition of human HL-60(TB) cells at 10 uM after 48 hrs by SRB assay relative to control; type: functional; conditions: HL-60, 48 h, read-out: GI
In short: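 NCI disease-oriented human tumour cell line screen: primary single-dose assay at 10 μM across the full 60-cell-line panel spanning nine tumour subpanels.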

COc1cc2nc(SCc3cc(OC)c(OC)c(OC)c3)n(-c3ccccc3OC)c(=O)c2cc1OC
inhibition of growth at 10 µM [1]: 22.7% | inhibition of growth at 10 µM [2]: 37.1% | inhibition of growth at 10 µM [3]: 22% | inhibition of growth at 10 µM [4]: 53.2% | inhibition of growth at 10 µM [5]: 15.4% | inhibition of growth at 10 µM [6]: 51.8% | inhibition of growth at 10 µM [7]: 27.5% | inhibition of growth at 10 µM [8]: < 10% | inhibition of growth at 10 µM [9]: 23% | inhibition of growth at 10 µM [10]: 13.2% | inhibition of growth at 10 µM [11]: 22.6% | inhibition of growth at 10 µM [12]: 39.2% | inhibition of growth at 10 µM [13]: < 10% | inhibition of growth at 10 µM [14]: < 10% | inhibition of growth at 10 µM [15]: 72.7% | inhibition of growth at 10 µM [16]: 16.9% | inhibition of growth at 10 µM [17]: 30.1% | inhibition of growth at 10 µM [18]: 14.9% | inhibition of growth at 10 µM [19]: 10.1% | inhibition of growth at 10 µM [20]: 11.4% | inhibition of growth at 10 µM [21]: < 10% | inhibition of growth at 10 µM [22]: 20.1% | IC50 (Dihydrofolate reductase): 0.8 µM | inhibition of growth at 10 µM [23]: 26.2%

COc1ccc(-n2c(SCc3cc(OC)c(OC)c(OC)c3)nc3ccc(C)cc3c2=O)c(OC)c1
inhibition of growth at 10 µM [1]: 68.4% | inhibition of growth at 10 µM [2]: 98.6% | inhibition of growth at 10 µM [3]: 80.4% | inhibition of growth at 10 µM [4]: 88.7% | RatioGI50 (Cancer cell lines [24]): 2 - 10 | inhibition of growth at 10 µM [5]: 54.5% | inhibition of growth at 10 µM [7]: 75.6% | GI50 [25]: 15.4 µM | LC50 [25]: > 100 µM | TGI [25]: 92.5 µM | inhibition of growth at 10 µM [9]: 84.6% | inhibition of growth at 10 µM [10]: 75.2% | inhibition of growth at 10 µM [11]: 55.2% | inhibition of growth at 10 µM [12]: 93.3% | RatioGI50 (Cancer cell lines [26]): 2 - 10 | inhibition of growth at 10 µM [13]: 54.7% | inhibition of growth at 10 µM [14]: < 10% | GI50 [27]: 4.1 µM | LC50 [27]: > 100 µM | TGI [27]: 84.9 µM | RatioGI50 (Cancer cell lines [28]): 2 - 10 | GI50 [29]: 17.7 µM | LC50 (concentration killing 50% of cells) [29]: > 100 µM | TGI [29]: 96.5 µM | inhibition of growth at 10 µM [15]: 85.6% | inhibition of growth at 10 µM [16]: 42.6% | inhibition of growth at 10 µM [17]: 55.9% | GI50 [30]: 2.5 µM | TGI [30]: 56.2 µM | CC50 [30]: > 100 µM | inhibition of growth at 10 µM [18]: 72% | inhibition of growth at 10 µM [19]: 80% | inhibition of growth at 10 µM [20]: 66.9% | inhibition of growth at 10 µM [21]: 82.4% | inhibition of growth at 10 µM [22]: 82.2% | IC50 (Dihydrofolate reductase): 3 µM | RatioGI50 (Leukemia cell): 2 - 10 | inhibition of growth at 10 µM [23]: 93.7% | RatioGI50 (Cancer cell lines [31]): 2 - 10 | GI50 [32]: 3.7 µM | LC50 (concentration killing 50% of cells) [32]: > 100 µM | TGI [32]: > 100 µM

COc1cc(CSc2nc3ccc(Cl)cc3c(=O)n2Cc2ccccc2)cc(OC)c1OC
inhibition of growth at 10 µM [1]: 60.7% | inhibition of growth at 10 µM [2]: 86.1% | inhibition of growth at 10 µM [3]: 86.9% | inhibition of growth at 10 µM [4]: 70.6% | RatioGI50 (Cancer cell lines [24]): 2 - 10 | inhibition of growth at 10 µM [5]: 47.1% | inhibition of growth at 10 µM [33]: 85.4% | inhibition of growth at 10 µM [7]: 84.8% | GI50 [25]: 4.4 µM | LC50 [25]: 96.5 µM | TGI [25]: 52.3 µM | inhibition of growth at 10 µM [9]: 85.7% | inhibition of growth at 10 µM [10]: 67.2% | inhibition of growth at 10 µM [11]: 61.2% | inhibition of growth at 10 µM [12]: 69.5% | RatioGI50 (Cancer cell lines [26]): 2 - 10 | inhibition of growth at 10 µM [13]: 75.7% | GI50 [27]: 3.3 µM | LC50 [27]: > 100 µM | TGI [27]: 59.1 µM | RatioGI50 (Cancer cell lines [28]): 2 - 10 | GI50 [29]: 5.5 µM | LC50 (concentration killing 50% of cells) [29]: 97.6 µM | TGI [29]: 66.5 µM | inhibition of growth at 10 µM [15]: 87.2% | inhibition of growth at 10 µM [16]: 48% | inhibition of growth at 10 µM [17]: 59.1% | GI50 [30]: 3 µM | TGI [30]: 87.9 µM | CC50 [30]: > 100 µM | inhibition of growth at 10 µM [18]: 52.5% | inhibition of growth at 10 µM [19]: 94.2% | inhibition of growth at 10 µM [20]: 66.1% | inhibition of growth at 10 µM [21]: 74.4% | inhibition of growth at 10 µM [22]: 74.9% | IC50 (Dihydrofolate reductase): 4 µM | RatioGI50 (Leukemia cell): 2 - 10 | inhibition of growth at 10 µM [23]: 71.1% | RatioGI50 (Cancer cell lines [31]): 2 - 10 | GI50 [32]: 4 µM | LC50 (concentration killing 50% of cells) [32]: > 100 µM | TGI [32]: > 100 µM
